In ChEMBL document CHEMBL4052620, “Design and synthesis of sulfonamide-substituted diphenylpyrimidines (SFA-DPPYs) as potent Bruton's tyrosine kinase (BTK) inhibitors with improved activity toward B-cell lymphoblastic leukemia” (Eur J Med Chem, 2017) one finds IC50, viability and Activity data, which are given here for 13 compounds.

In one series the test system is Raji. Put plainly: Antiproliferative activity against human Raji cells over expressing BTK after 48 hrs by CCK-8 assay. Format: functional, cell-based. In outline: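 Cells seeded at 3,000–5,000 per well in RPMI1640 with 10% FBS, held one day at 37 °C and 5% CO₂, then exposed to compound for 48 h. Read-out is CCK-8 absorbance at 450 nm. IC50 comes from five-point dose-response curves, as the mean of at least three separate experiments.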

Series [1] addresses Tyrosine-protein kinase BTK (Homo sapiens, UniProt Q06187). Put plainly: Inhibition of human recombinant full-length N-terminal His-tagged BTK expressed in baculovirus infected Sf9 insect cells after 60 mins by ADP-Glo kinase assay. Background: ADP-Glo first removes unused ATP, then detects ADP through luciferase.
Series [2] deals with Ramos. Description: Antiproliferative activity against human Ramos cells over expressing BTK after 48 hrs by CCK-8 assay. Format: functional, cell-based. In outline:
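Cells seeded at 3,000–5,000 per well in RPMI1640 with 10% FBS, held one day at 37 °C and 5% CO₂, then exposed to compound for 48 h. Concentrations ran 1.25 to 40 µM, five replicates per concentration. Read-out is CCK-8 absorbance at 450 nm. IC50 comes from five-point dose-response curves, as the mean of at least three separate experiments.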
(In general: Formazan colour is commonly taken as a measure of viable cells.)

Series [3] concerns Ramos. Description: Induction of apoptosis in human Ramos cells assessed as viable cells at 1 uM after 48 hrs by annexin V-FITC/propidium iodide staining-based flow cytometric analysis relative to control. It counts as functional. To be noted: read-out: Activity. On the technique in general: Flow cytometry measures light scatter and fluorescence of single cells or particles in a stream.

For series [4], the system named is Ramos. Put plainly: Antiproliferative activity against human Ramos cells over expressing BTK at 10 uM after 72 hrs by CCK-8 assay. Format: functional, cell-based. In outline:
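Ramos cells in RPMI-1640 with 10% FBS at 37 °C and 5% CO₂ were treated at 5, 10 or 20 µM for 24, 48 and 72 h. Viability was read by CCK-8 against an untreated control.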

Series [5] relates to Ramos. Description: Induction of apoptosis in human Ramos cells assessed as late apoptotic cells at 5 uM after 48 hrs by annexin V-FITC/propidium iodide staining-based flow cytometric analysis relative to control. It counts as functional.
Series [6] concerns Ramos. Description: Induction of apoptosis in human Ramos cells assessed as viable cells at 5 uM after 48 hrs by annexin V-FITC/propidium iodide staining-based flow cytometric analysis relative to control. To be noted: read-out: Activity. Format: functional.
Series [7] concerns Ramos. Put plainly: Induction of apoptosis in human Ramos cells assessed as early apoptotic cells at 1 uM after 48 hrs by annexin V-FITC/propidium iodide staining-based flow cytometric analysis relative to control. It counts as functional.
For series [8], the system named is Ramos. Description: Induction of apoptosis in human Ramos cells assessed as necrotic cells at 5 uM after 48 hrs by annexin V-FITC/propidium iodide staining-based flow cytometric analysis (reference value: 0.2%). It counts as functional.
The test system of series [9] is Ramos. Description: Induction of apoptosis in human Ramos cells assessed as late apoptotic cells at 1 uM after 48 hrs by annexin V-FITC/propidium iodide staining-based flow cytometric analysis relative to control. It counts as functional.
The subject of series [10] is Ramos. Put plainly: Induction of apoptosis in human Ramos cells assessed as early apoptotic cells at 5 uM after 48 hrs by annexin V-FITC/propidium iodide staining-based flow cytometric analysis relative to control. It counts as functional.
Series [11] deals with PBMC. Put plainly: Cytotoxicity against human PBMC at 5 to 10 uM after 24 hrs by acridine orange/propidium iodide staining-based fluorescent microscopic analysis. Format: cell-based. In outline: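 PBMC were isolated from venous blood of a healthy adult on Lymphoprep (density 1.077 g/ml), washed in PBS and seeded at about 2.5 × 10⁵ cells/well. Cells were treated at 5, 10 or 20 µM, five replicates, for 24 h at 37 °C in RPMI1640 with 10% FBS. Staining was AO/PI, 1.0 µg/mL each, for 10 min at room temperature. Live cells were counted under a fluorescence microscope with a counting chamber.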

The subject of series [12] is Ramos. Put plainly: Induction of apoptosis in human Ramos cells assessed as necrotic cells at 1 uM after 48 hrs by annexin V-FITC/propidium iodide staining-based flow cytometric analysis (reference value: 0.2%). Format: functional.
Series [13] concerns PBMC. Description: Cytotoxicity against human PBMC at 5 to 10 uM after 24 hrs by acridine orange/propidium iodide staining-based fluorescent microscopic analysis relative to control. Format: cell-based. In outline:
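PBMC isolated on Lymphoprep (density 1.077 g/ml) from venous blood of one healthy adult, seeded about 2.5 × 10⁵ cells/well in RPMI1640 with 10% FBS. Treated at 5, 10 or 20 µM for 24 h at 37 °C, 5% CO₂, five replicates per concentration. Stained with AO/PI (1.0 µg/mL each, in PBS) for 10 min at room temperature. Live cells counted by fluorescence microscopy and counting chamber.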

Series [14] deals with Ramos. Put plainly: Induction of apoptosis in human Ramos cells assessed as viable cells at 10 uM after 48 hrs by annexin V-FITC/propidium iodide staining-based flow cytometric analysis relative to control. It counts as functional. To be noted: read-out: Activity. In outline:
(§1)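 Ramos cells at 3 to 5 × 10⁵ cells/well were exposed for 48 h in medium with 5% FBS, with DMSO as solvent control. Cells were then fixed in ethanol at 4 °C, stained with Annexin V-FITC/propidium iodide and analysed by flow cytometry. One representative experiment is shown.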

Series [15] has as its system Ramos. Description: Induction of apoptosis in human Ramos cells assessed as necrotic cells at 10 uM after 48 hrs by annexin V-FITC/propidium iodide staining-based flow cytometric analysis (reference value: 0.2%). Format: functional. In outline:
as §1

Series [16] relates to Ramos. Description: Induction of apoptosis in human Ramos cells assessed as early apoptotic cells at 10 uM after 48 hrs by annexin V-FITC/propidium iodide staining-based flow cytometric analysis relative to control. Format: functional. In outline:
as §1

The test system of series [17] is Ramos. Description: Induction of apoptosis in human Ramos cells assessed as late apoptotic cells at 10 uM after 48 hrs by annexin V-FITC/propidium iodide staining-based flow cytometric analysis relative to control. It counts as functional. In outline:
as §1

Activity calls are given as the source filed them. The calls are words filed in the database; no cut-off is given here.

Tyrosine-protein kinase BTK, sequence (Q06187 whole entry): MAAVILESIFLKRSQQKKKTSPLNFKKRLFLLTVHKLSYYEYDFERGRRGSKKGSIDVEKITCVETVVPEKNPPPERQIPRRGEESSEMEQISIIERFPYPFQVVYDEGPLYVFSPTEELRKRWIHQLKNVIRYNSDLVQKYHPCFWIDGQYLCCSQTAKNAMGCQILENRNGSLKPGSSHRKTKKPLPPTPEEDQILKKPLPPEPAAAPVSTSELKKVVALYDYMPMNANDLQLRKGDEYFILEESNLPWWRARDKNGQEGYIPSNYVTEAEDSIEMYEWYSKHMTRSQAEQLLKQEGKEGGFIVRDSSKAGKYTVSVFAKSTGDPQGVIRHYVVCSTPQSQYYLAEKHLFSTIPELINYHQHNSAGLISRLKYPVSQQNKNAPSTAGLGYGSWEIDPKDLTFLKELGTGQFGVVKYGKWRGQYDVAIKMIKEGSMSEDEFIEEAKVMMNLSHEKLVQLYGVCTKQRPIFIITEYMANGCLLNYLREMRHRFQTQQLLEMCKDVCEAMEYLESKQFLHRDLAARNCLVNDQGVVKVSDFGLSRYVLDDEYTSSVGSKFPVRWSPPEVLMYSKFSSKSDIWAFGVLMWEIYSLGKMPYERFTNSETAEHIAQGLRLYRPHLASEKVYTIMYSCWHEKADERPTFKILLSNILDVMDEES

Regarding `C=CC(=O)Nc1cccc(Nc2nc(Nc3ccc(NS(=O)(=O)c4ccc(OC)cc4)cc3)ncc2Cl)c1`, the IC50 was 15.5 µM in the series with Raji, 0.00914 µM in series [1] and 18.8 µM with Ramos [2].

As for `C=CC(=O)Nc1cccc(Nc2nc(Nc3ccc(NS(=O)(=O)c4ccc(OC)cc4)cc3)ncc2F)c1`, the IC50 is 36.9 µM in the series on Raji, 0.00092 µM in [1] and greater than 40 µM in the series on Ramos [2].

For the compound `C=CC(=O)Nc1cccc(Nc2nc(Nc3ccc(NS(=O)(=O)c4ccc(F)cc4)c(C)c3)ncc2Cl)c1`, the concentration for half-maximal inhibition (IC50) in the series on Raji stood at 10.5 µM; in series [1] it was 0.0786 µM; with Ramos [2], 6.44 µM.

For the compound `C=CC(=O)Nc1cccc(Nc2nc(Nc3ccc(NS(=O)(=O)c4ccc(F)cc4)c(C)c3)ncc2[N+](=O)[O-])c1`, the IC50 in the series with Raji was 22.4 µM; in [1], 0.0854 µM; in the series with Ramos [2] it was greater than 40 µM.

For `C=CC(=O)Nc1cccc(Nc2nc(Nc3ccc(NS(=O)(=O)c4ccc(C)cc4)c(C)c3)ncc2[N+](=O)[O-])c1`, the IC50 is 14.2 µM in the series with Raji, 0.0486 µM in [1] and 38 µM with Ramos [2].

Consider `C=CC(=O)Nc1cccc(Nc2nc(Nc3ccc(NS(=O)(=O)c4ccc(F)cc4)c(OC)c3)ncc2Cl)c1`, for which the viability at 1 µM with Ramos [3] is 55.4%. The results for the IC50 (in the series on Raji; in series [1]; in the series with Ramos [2]) were 13.2 µM, 0.00118 µM and 6.49 µM, respectively. Moreover, in the series on Ramos [4], the outcome was Active. In addition, the Activity with Ramos [5] was 54.6%; with Ramos [7], 23.3%; in the series with Ramos [8], 13.2%; in the series with Ramos [9], 4.3%; in the series on Ramos [10], 7.2%; in the series with PBMC [11], “Non-Toxic”. The Activity with Ramos [12] was found to be 17%. Besides, the viability at 5 µM with Ramos [6] stood at 25%.

Turning to `C=CC(=O)N1CCC[C@@H](n2nc(-c3ccc(Oc4ccccc4)cc3)c3c(N)ncnc32)C1` [IBRUTINIB], the Activity is on record as 50% with PBMC [13], 14.7% with Ramos [15], 37.6% in the series with Ramos [16] and 7.5% with Ramos [17]. The compound further registered an IC50 with Ramos [2] of 5.88 µM. Further, the viability at 10 µM in the series on Ramos [14] came out at 40.2%.

As to `C=CC(=O)Nc1cccc(Oc2nc(Nc3ccc(NS(=O)(=O)c4ccc(C)cc4)c(C)c3)ncc2Cl)c1`, the IC50 was found to be 18.7 µM in the series on Raji, 0.00105 µM in [1] and 7.23 µM with Ramos [2].

For `C=CC(=O)Nc1cccc(Oc2nc(Nc3ccc(NS(=O)(=O)c4ccc(OC)cc4)cc3)ncc2Cl)c1`, the half-inhibitory concentration (IC50) in the series with Raji was 40.9 µM; in series [1], 0.00042 µM; with Ramos [2], greater than 40 µM.

As for `C=CC(=O)Nc1cccc(Nc2nc(Nc3ccc(NS(=O)(=O)c4ccc(C)cc4)c(OC)c3)ncc2[N+](=O)[O-])c1`, the results for the IC50 (in the series on Raji; in series [1]; with Ramos [2]) were 34.1 µM, greater than 0.1 µM and greater than 40 µM, respectively.

The compound `C=CC(=O)Nc1cccc(Nc2nc(Nc3ccc(OCCOC)cc3)ncc2F)c1` [SPEBRUTINIB] returned an IC50 in the series on Ramos [2] of 18.8 µM. Further, in the series on Ramos [14], the viability at 10 µM is 50.9%. The Activity amounted to 15.6% with Ramos [15], 27.7% in the series with Ramos [16] and 5.9% with Ramos [17].

`C=CC(=O)Nc1cccc(Nc2nc(Nc3ccc(NS(=O)(=O)c4ccc(OC)cc4)cc3)ncc2[N+](=O)[O-])c1`: the IC50 with Raji is 18.7 µM; in series [1], 0.0238 µM; in the series with Ramos [2] it was greater than 40 µM.

As to `C=CC(=O)Nc1cccc(Nc2nc(Nc3ccc(NS(=O)(=O)c4ccc(C)cc4)cc3)ncc2Cl)c1`, the IC50 in the series with Raji was 17.4 µM; in [1], 0.0585 µM; in the series with Ramos [2] it was greater than 40 µM.

As a reminder, the IC50 is the midpoint of a concentration-inhibition curve.
